Experimental data gathered from unrelated publications.
Protocols differ between the studies behind these lines.
Target: Tyrosine-protein kinase BTK (BTK, Homo sapiens, UniProt Q06187)
Effect on: enzyme activity
Action: inhibitor

The inhibition of CCN(CC)CCNC(=O)c1c(C)[nH]c(/C=C2\C(=O)Nc3ccc(F)cc32)c1C is reported as 16% (0.3 µM).
CNCc1ccc(-c2cc(-c3nc(-c4ccc(S(=O)(=O)C(C)C)cc4)cnc3N)on2)cc1 has an inhibition of 6% (2 µM).
COc1cc2ncnc(Nc3ccc(Oc4ccccc4)cc3C)c2cc1OC gave an inhibition of 71% (1 µM).
C=CC(=O)Nc1cc(Nc2nccc(Nc3cc(Cl)c(F)cc3C(C)(C)O)n2)c(OC)cc1N1CC[C@@H](N(C)C)C1 has an inhibition of 96% (1 µM).
O=C(CSc1nc2nccnc2c(=O)n1CCc1ccccc1)Nc1nccs1 gave an inhibition of 4% (10 µM).
The inhibition of CC#CC(=O)N1CCC[C@H]1c1nc(-c2ccc(C(=O)Nc3ccccn3)cc2)c2c(N)nccn12 is reported as 83% (radiometric; 0.1 µM).
For CC/C(=N\NC(=O)NCc1cccc(O)c1)c1ccc(O)c(C)c1O, the inhibition was -0.2% (0.1 µM).
The inhibition of CNc1cccc2cc(C(=O)Nc3ccc(C(=O)O)cc3)c(=O)[nH]c12 is reported as 2.1% (10 µM).
The inhibition of CNC(=O)c1cc(Oc2ccc(NC(=O)Nc3ccc(Cl)c(C(F)(F)F)c3)cc2)ccn1 is reported as 43% (10 µM).
For CNC(=O)c1cc2c(Oc3ccc(NC(=O)C4(C(=O)Nc5ccc(F)cc5)CC4)cc3)ccnc2cc1OC, the inhibition was 94% (radiometric; 1 µM).
Cc1ccc(Nc2nccc(N(C)c3ccc4c(C)n(C)nc4c3)n2)cc1S(N)(=O)=O has an inhibition of 12% (0.3 µM).
The inhibition of CN(C)C1CCN(CC#Cc2nn(C3CCCC3)c3nc(NCc4ccccc4)ncc23)C1 (stereo not drawn) is reported as 8% (FRET; 0.1 µM).
